Source: PubChem BioAssay
Active and inactive are the calls of the source.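 How the source made its calls, unless noted: active means GFP response above 150% of the DMSO level; inconclusive means fewer than 70 events counted for a yeast strain; inactive means the rest.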

Legend:
[1] = RPL19A-GFP modulators, yeast TOR pathway, confirmation, cell-based, S. cerevisiae, flow cytometry, cherry picks, mother/daughter gates (AID 2270;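 active means GFP response below 50% of the DMSO control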); details: S. cerevisiae RPL19A-GFP strain, 3 h, at 10 µM, stronger effect = lower value, 100 = same GFP as DMSO wells
[2] = LAP4-GFP expression modulators in yeast, confirmation, cell-based, cherry picks, flow cytometry, mother/daughter gates (AID 2271;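 active means GFP response above 150% of the DMSO control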;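 further: ratio of sample to DMSO plate mean so 100% equals DMSO level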); details: S. cerevisiae LAP4-GFP strain, 3 h, at 10 µM, stronger effect = higher value, 100 means same as DMSO control
In short: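 Test system: GFP-fusion yeast strain / Amount: 0.2 OD600 cells / Buffer or medium: SC medium / Dosing: 10 µM single dose / Incubation: compound exposure 3 h at 30 °C, end-over-end rotation / Detection: HT flow cytometry, GFP fluorescence channel / Evaluation: median GFP fluorescence as percent of plate-mean DMSO wells / Control set: DMSO-only negative wells, rapamycin 400 ng/mL positive wells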

[3] = modulators of MEP2-GFP levels in yeast, confirmation, S. cerevisiae, flow cytometry GFP, cherry picks (AID 2272;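 active means GFP response above 150% of the DMSO control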;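 further: ratio of well signal to plate DMSO mean so 100% equals DMSO level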); details: S. cerevisiae MEP2-GFP strain, 3 h, at 10 µM, stronger effect = higher value
[4] = AGP1-GFP expression modulators, hit retest, confirmation, cell-based, flow cytometry, S. cerevisiae, cherry picks (AID 2273);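 further: median GFP channel fluorescence over the whole cell population gate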; details: S. cerevisiae AGP1-GFP strain, 3 h, at 10 µM
[5] = modulators of CIT2-GFP expression in yeast, confirmation, S. cerevisiae, GFP fusion, cherry picks, mother/daughter gates (AID 2274); details: S. cerevisiae CIT2-GFP strain, flow cytometry, 3 h, at 10 µM, stronger effect = higher value
[6] = measured here: daughter cell gate
[7] = measured here: mother cell gate
[8] = measured here: daughter cell gate response
[9] = measured here: mother cell gate response

| SMILES | GFP response vs DMSO [1] | GFP response vs DMSO [1, 6] [%] | GFP response vs DMSO [1, 7] [%] | GFP response relative to DMSO [2] | GFP response relative to DMSO [2, 8] [%] | GFP response relative to DMSO [2, 9] [%] | GFP response vs DMSO [3] | GFP response, % of DMSO [4] | GFP response, % of DMSO [5] | GFP response, % of DMSO [5, 6] [%] | GFP response, % of DMSO [5, 7] [%] |
| --- | --- | --- | --- | --- | --- | --- | --- | --- | --- | --- | --- |
| COCC(=O)Nc1cc([N+](=O)[O-])ccc1C | 99.5% (inactive) | 101 | 99.8 | 101% (inactive) | 99.3 | 99.5 | 102% (inactive) | 98.4% (inactive) | 99.3% (inactive) | 100 | 98 |
| COC(=O)c1ccc(N2C(=O)CC(SCCN)C2=O)cc1 (configuration not stated) | 98.7% (inactive) | 100 | 98.4 | 98.9% (inactive) | 102 | 100 | 101% (inactive) | 103% (inactive) | 100% (inactive) | 103 | 99.3 |
| COc1cc(/C=C2/N=C(c3ccccc3)OC2=O)c(F)cc1OCc1ccccc1 | 99.1% (inactive) | 100 | 98 | 98.9% (inactive) | 102 | 98.4 | 101% (inactive) | 108% (inactive) | 106% (inactive) | 105 | 106 |
| CCc1nnc(NC(=O)c2ccc(S(=O)(=O)N(CC(C)C)CC(C)C)cc2)o1 | 101% (inactive) | 97.6 | 102 | 98.2% (inactive) | 97.5 | 97.3 | 101% (inactive) | 100% (inactive) | 102% (inactive) | 103 | 101 |
| O=S(=O)(/N=C(/Nc1ccc(F)cc1F)c1ccc(Cl)cc1)c1ccccc1 | 101% (inactive) | 101 | 103 | 96.5% (inactive) | 96.5 | 96.5 | 102% (inactive) | 96.9% (inactive) | 96.4% (inactive) | 98.3 | 95.6 |
| COc1cc(/C=C2\N=C(c3c(-c4ccccc4)noc3C)OC2=O)ccc1OC(C)=O | 98.6% (inactive) | 100 | 98.9 | 91.5% (inactive) | 92.8 | 89.7 | 100% (inactive) | 99.3% (inactive) | 103% (inactive) | 103 | 101 |
| CN=C(NC)SC1CC(=O)N(c2ccccc2)C1=O (configuration not stated) | 99.3% (inactive) | 97.8 | 102 | 99.8% (inactive) | 98.7 | 103 | 97.8% (inactive) | 93.5% (inactive) | 92.6% (inactive) | 93.2 | 91.2 |
| C=CCOc1ccccc1C(=O)/C=C1/C(=O)Nc2ccccc21 | 101% (inactive) | 102 | 95 | 142% (inactive) | 130 | 148 | 94.7% (inactive) | 100% (inactive) | 91.5% (inactive) | 95.6 | 88.2 |
| Cc1c(Br)c(O)c(Br)c2sc(=O)oc12 | 96.2% (inactive) | 101 | 94.2 | 125% (inactive) | 123 | 129 | 105% (inactive) | 101% (inactive) | 97.3% (inactive) | 101 | 94.4 |
| CCSc1nnc(NC(=O)c2nc(S(=O)(=O)Cc3ccc(F)cc3)ncc2Cl)s1 | 102% (inactive) | 99 | 103 | 103% (inactive) | 108 | 103 | 104% (inactive) | 102% (inactive) | 112% (inactive) | 110 | 113 |
| O=C(Nc1ccc(NC(=O)c2cc3ccccc3o2)cc1)c1ccc2c(c1)OCCO2 | 103% (inactive) | 101 | 102 | 97% (inactive) | 95.9 | 97.3 | 103% (inactive) | 98.6% (inactive) | 105% (inactive) | 99.2 | 107 |
| Cc1cc(N2CCN(C(=O)c3ccco3)CC2)n2ncc(-c3ccccc3)c2n1 | 108% (inactive) | 90.8 | 101 | 108% (inactive) | 96 | 105 | 116% (inactive) | 106% (inactive) | 118% (inactive) | 95.8 | 107 |
| COc1cc(NC(=O)c2cc3ccccc3o2)ccc1NC(=O)c1ccco1 | 99% (inactive) | 97.9 | 98.9 | 96.7% (inactive) | 97.6 | 96.1 | 102% (inactive) | 94.1% (inactive) | 104% (inactive) | 105 | 103 |
| O=C(N/N=C/c1ccccc1Cl)c1cccc(F)c1 | 101% (inactive) | 98.1 | 99.8 | 103% (inactive) | 101 | 104 | 101% (inactive) | 98.8% (inactive) | 100% (inactive) | 101 | 98.1 |
| O=C(COC(=O)c1cccs1)Nc1nc(-c2ccccc2)cs1 | 97% (inactive) | 95.6 | 98.4 | 99.2% (inactive) | 99.2 | 99.3 | 96.2% (inactive) | 99.1% (inactive) | 99.7% (inactive) | 99.1 | 96.1 |
| Cc1ccc(N2CC(C(=O)OCc3nnc(-c4ccccc4)o3)CC2=O)cc1 (configuration not stated) | 100% (inactive) | 102 | 101 | 102% (inactive) | 104 | 101 | 106% (inactive) | 96.2% (inactive) | 104% (inactive) | 104 | 103 |
| COc1cc(/C=C/C(=O)c2c(O)cc(C)oc2=O)cc(OC)c1O | 98.2% (inactive) | 99.6 | 96.8 | 106% (inactive) | 104 | 106 | 105% (inactive) | 101% (inactive) | 97.3% (inactive) | 99.2 | 94.4 |
